Results taken from BindingDB's records for doi:10.1021/jm050754u (Abbott Laboratories, 2006).

Assays:
[1] = Activity towards mouse FL5.12 cell line transfected with Bcl-XL in presence of gelatin
[2] = target: Bcl-2-like protein 1 (Homo sapiens, UniProt Q07817); test: Activity towards mouse FL5.12 cell line transfected with Bcl-XL in presence of gelatin
How it was run: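 Bcl-XL-transfected murine FL5.12 (IL-3 dependent) grown in RPMI with 10% FBS and WEHI-3B conditioned medium as the IL-3 source. Switched to IL-3-depleted, FBS-free medium for 2 days. Then placed in gelatin assay medium (3.4 mg/mL bovine gelatin) or 3% FBS assay medium. Serial compound dilutions added for 24 h. Viability read by MTS or CellTiter-Glo; duplicate values per determination; EC50.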

Bcl-2-like protein 1, sequence (Q07817 whole entry): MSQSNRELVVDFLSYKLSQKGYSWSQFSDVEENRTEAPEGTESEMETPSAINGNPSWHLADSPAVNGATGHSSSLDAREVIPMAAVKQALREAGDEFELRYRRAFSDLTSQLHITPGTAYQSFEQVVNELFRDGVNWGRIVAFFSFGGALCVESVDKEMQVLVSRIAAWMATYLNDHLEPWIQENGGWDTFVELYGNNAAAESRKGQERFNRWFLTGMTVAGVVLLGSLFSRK

SMILES	EC50 [1] [µM]	EC50 [2] [µM]
COc1cc(CCCN2CCOCC2)ccc1-c1ccc(C(=O)NS(=O)(=O)c2ccc(N[C@H](CCN(C)C)CSc3ccccc3)c([N+](=O)[O-])c2)cc1 [4-((R)-3-dimethylamino-1-phenylsulfanylmethylpropylamino)-N-[2'-methoxy-4'-(3-morpholin-4-ylpropyl)biphenyl-4-carbonyl]-3-nitrobenzenesulfonamide]	0.399	–
COc1cc(CCCN2CCOCC2)ccc1-c1ccc(C(=O)NS(=O)(=O)c2ccc(N[C@H](CCCN(C)C)CSc3ccccc3)c([N+](=O)[O-])c2)cc1 [4-((R)-4-Dimethylamino-1-phenylsulfanylmethylbutylamino)-N-[2'-methoxy-4'-(3-morpholin-4-ylpropyl)biphenyl-4-carbonyl]-3-nitrobenzenesulfonamide]	3.01	–
COc1cc(CCCN2CCOCC2)ccc1-c1ccc(C(=O)NS(=O)(=O)c2ccc(N[C@H](CCCCN)CSc3ccccc3)c([N+](=O)[O-])c2)cc1 [4-((R)-5-amino-1-phenylsulfanylmethylpentylamino)-N-[2'-methoxy-4'-(3-morpholin-4-ylpropyl)biphenyl-4-carbonyl]-3-nitrobenzenesulfonamide]	–	3.05
COc1cc(CCCN2CCOCC2)ccc1-c1ccc(C(=O)NS(=O)(=O)c2ccc(N[C@H](CCCCN(C)C)CSc3ccccc3)c([N+](=O)[O-])c2)cc1 [4-((R)-5-dimethylamino-1-phenylsulfanylmethylpentylamino)-N-[2'-methoxy-4'-(3-morpholin-4-ylpropyl)biphenyl-4-carbonyl]-3-nitrobenzenesulfonamide]	1.2	–
COc1cc(CCCN2CCOCC2)ccc1-c1ccc(C(=O)NS(=O)(=O)c2ccc(N[C@@H](CCN(C)C)CSc3ccccc3)c([N+](=O)[O-])c2)cc1 [4-((S)-3-dimethylamino-1-phenylsulfanylmethylpropylamino)-N-[2'-methoxy-4'-(3-morpholin-4-ylpropyl)biphenyl-4-carbonyl]-3-nitrobenzenesulfonamide]	32.5	–
COc1cc(CCCN2CCOCC2)ccc1-c1ccc(C(=O)NS(=O)(=O)c2ccc(N[C@@H](CSc3ccccc3)CC(=O)N(C)C)c([N+](=O)[O-])c2)cc1 [(R)-3-(4-{[2'-methoxy-4'-(3-morpholin-4-ylpropyl)biphenyl-4-carbonyl]sulfamoyl}-2-nitrophenylamino)-N,N-dimethyl-4-phenylsulfanylbutyramide]	1.28	–

More lines, now with the values ahead:

EC50 [1] [µM]	EC50 [2] [µM]	SMILES
2	–	CN(C)CCC[C@H](CSc1ccccc1)Nc1ccc(S(=O)(=O)NC(=O)c2ccc(N3CCC(C)(C)CC3)cc2)cc1[N+](=O)[O-] [4-((R)-4-dimethylamino-1-phenylsulfanylmethylbutylamino)-N-[4-(4,4-dimethylpiperidin-1-yl)benzoyl]-3-nitrobenzenesulfonamide]
4.13	–	CC1(C)CCN(c2ccc(C(=O)NS(=O)(=O)c3ccc(N[C@H](CCCCN)CSc4ccccc4)c([N+](=O)[O-])c3)cc2)CC1 [4-((R)-5-amino-1-phenylsulfanylmethylpentylamino)-N-[4-(4,4-dimethylpiperidin-1-yl)benzoyl]-3-nitrobenzenesulfonamide]
1.08	–	CN(C)CCCC[C@H](CSc1ccccc1)Nc1ccc(S(=O)(=O)NC(=O)c2ccc(N3CCC(C)(C)CC3)cc2)cc1[N+](=O)[O-] [4-((R)-5-dimethylamino-1-phenylsulfanylmethylpentylamino)-N-[4-(4,4-dimethylpiperidin-1-yl)benzoyl]-3-nitrobenzenesulfonamide]
9.5	–	CN(C)CC[C@@H](CSc1ccccc1)Nc1ccc(S(=O)(=O)NC(=O)c2ccc(N3CCC(C)(C)CC3)cc2)cc1[N+](=O)[O-] [4-((S)-3-dimethylamino-1-phenylsulfanylmethylpropylamino)--[4-(4,4-dimethylpiperidin-1-yl)benzoyl]-3-nitrobenzenesulfonamide]
2.14	–	CN(C)C(=O)C[C@H](CSc1ccccc1)Nc1ccc(S(=O)(=O)NC(=O)c2ccc(N3CCC(C)(C)CC3)cc2)cc1[N+](=O)[O-] [(R)-3-{4-[4-(4,4-dimethylpiperidin-1-yl)benzoylsulfamoyl]-2-nitrophenylamino}-N,N-dimethyl-4-phenylsulfanylbutyramide]
0.382	–	COc1cc(CCCN2CCOCC2)ccc1-c1ccc(C(=O)NS(=O)(=O)c2ccc(N[C@H](CCN3CCOCC3)CSc3ccccc3)c([N+](=O)[O-])c2)cc1 [N-[2'-methoxy-4'-(3-morpholin-4-ylpropyl)biphenyl-4-carbonyl]-4-((R)-3-morpholin-4-yl-1-phenylsulfanylmethylpropylamino)-3-nitrobenzenesulfonamide]
0.368	–	CC1(C)CCN(c2ccc(C(=O)NS(=O)(=O)c3ccc(N[C@H](CCN4CCOCC4)CSc4ccccc4)c([N+](=O)[O-])c3)cc2)CC1 [N-[4-(4,4-dimethylpiperidin-1-yl)benzoyl]-4-((R)-3-morpholin-4-yl-1-phenylsulfanylmethylpropylamino)-3-nitrobenzenesulfonamide]
4.2	–	CC1(C)CCN(c2ccc(C(=O)NS(=O)(=O)c3ccc(N[C@@H](CCN4CCOCC4)CSc4ccccc4)c([N+](=O)[O-])c3)cc2)CC1 [N-[4-(4,4-dimethylpiperidin-1-yl)benzoyl]-4-((S)-3-morpholin-4-yl-1-phenylsulfanylmethylpropylamino)-3-nitrobenzenesulfonamide]
